How the values were obtained:
[1] = Cmax in CD1 nu/nu mouse xenografted with human HCT116 cells at 525 mg/kg, po administered biweekly for 3 weeks; format: ADME, organism-based, HCT-116; set-up: dose 525 mg/kg, route oral; conditions: in vivo
Summary of the method: (§1)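 HCT116 cells (5 × 10^6 per mouse) injected subcutaneously into the right flank of CD1 nu/nu mice. Once tumors reached ~325 mm3, mice were randomized into groups of 12 and dosed orally for 21 days, once daily (qd) or biweekly (biw). Vehicle was 40% v/v PEG-400 plus 25% w/v HPβCD at 20 μL/g.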

[2] = Cmax in CD1 nu/nu mouse xenografted with human HCT116 cells at 50 mg/kg, po qd for 3 weeks; format: ADME, organism-based, HCT-116; set-up: dose 50 mg/kg, route oral; conditions: in vivo; summary of the method: as §1
[3] = Plasma protein binding in CD-1 mouse at 2 uM; format: ADME, cell-free; conditions: read-out: PPB (converted)
Summary of the method: (§2)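 Plasma protein binding measured in mouse, rat, dog and monkey plasma at 2 μM compound.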

in vivo [4] = conditions: CD1 nu/nu, mouse, po, 50 mg/kg
in vivo [5] = conditions: CD1 nu/nu, mouse, po, 525 mg/kg
Mus musculus [6] = assay: Inhibition of HDAC in CD1 nu/nu mouse tumor xenografted with human HCT116 cells assessed as plasma drug level causing increase in H2BK5 acetylation at 100 mg/kg, po bid after 72 hrs by ELISA; format: functional, HCT-116
[7] = Cmax in CD1 nu/nu mouse xenografted with human HCT116 cells at 875 mg/kg, po administered biweekly for 3 weeks; format: ADME, organism-based, HCT-116; set-up: dose 875 mg/kg, route oral; conditions: in vivo; summary of the method: as §1
[8] = Drug metabolism in human hepatocytes assessed as glucose conjugate level; format: ADME, cell-based, Hepatocyte
Mus musculus [9] = assay: Inhibition of HDAC in CD1 nu/nu mouse tumor xenografted with human HCT116 cells assessed as plasma drug level causing increase in H2BK5 acetylation at 100 mg/kg, po bid after 1 hr by ELISA; format: functional, HCT-116
[10] = Drug metabolism in rat hepatocytes; format: ADME, cell-based, Hepatocyte
[11] = Plasma clearance in Sprague-Dawley rat at 2 mg/kg, iv; format: ADME, organism-based; set-up: dose 2 mg/kg, route intravenous
Summary of the method: (§3)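 Intravenous dosing at 5 (mouse), 2 (rat), 0.5 (dog) and 0.5 (monkey) mg/kg. Plasma clearance, steady-state volume of distribution and half-life derived from the plasma profile.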

[12] = Half life in CD-1 mouse at 5 mg/kg, iv; format: ADME, organism-based; set-up: dose 5 mg/kg, route intravenous; conditions: in vivo; summary of the method: as §3
[13] = Plasma protein binding in Sprague-Dawley rat at 2 uM; format: ADME, cell-free; conditions: read-out: PPB (converted); summary of the method: as §2
[14] = AUC (0 to 24 hrs) in CD1 nu/nu mouse xenografted with human HCT116 cells at 875 mg/kg, po administered biweekly for 3 weeks; format: ADME, organism-based, HCT-116; set-up: time < 24 hr, dose 875 mg/kg, route oral; conditions: in vivo
Summary of the method: (§4)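 HCT116 cells (5 × 10^6/mouse) injected sc into right flank of CD1 nu/nu mice; at ~325 mm3 tumors, randomized into groups of 12. Oral dosing 21 days, once daily or biweekly, in 40% v/v PEG-400 and 25% w/v HPβCD at 20 μL/g. […] Tumor size by caliper.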

Mus musculus [15] = assay: Inhibition of HDAC in CD1 nu/nu mouse tumor xenografted with human HCT116 cells assessed as plasma drug level causing increase in H2BK5 acetylation at 200 mg/kg, po qd after 8 hrs by ELISA; format: functional, HCT-116
[16] = Cmax in CD1 nu/nu mouse xenografted with human HCT116 cells at 150 mg/kg, po qd for 3 weeks; format: ADME, organism-based, HCT-116; set-up: dose 150 mg/kg, route oral; conditions: in vivo; summary of the method: as §1
Mus musculus [17] = assay: Inhibition of HDAC in CD1 nu/nu mouse tumor xenografted with human HCT116 cells assessed as plasma drug level causing increase in H2BK5 acetylation at 200 mg/kg, po qd after 48 hrs by ELISA; format: functional, HCT-116
[18] = Volume of distribution at steady state in CD-1 mouse at 5 mg/kg, iv; format: ADME, organism-based; set-up: dose 5 mg/kg, route intravenous; conditions: in vivo, read-out: Vdss; summary of the method: as §3
Mus musculus [19] = assay: Inhibition of HDAC in CD1 nu/nu mouse tumor xenografted with human HCT116 cells assessed as plasma drug level causing increase in H2BK5 acetylation at 100 mg/kg, po bid after 8 hrs by ELISA; format: functional, HCT-116
[20] = AUC (0 to 24 hrs) in CD1 nu/nu mouse xenografted with human HCT116 cells at 50 mg/kg, po qd for 3 weeks; format: ADME, organism-based, HCT-116; set-up: time < 24 hr, dose 50 mg/kg, route oral; conditions: in vivo; summary of the method: as §4
[21] = AUC (0 to 24 hrs) in CD1 nu/nu mouse xenografted with human HCT116 cells at 200 mg/kg, po qd for 3 weeks; format: ADME, organism-based, HCT-116; set-up: time < 24 hr, dose 200 mg/kg, route oral; conditions: in vivo; summary of the method: as §4
Mus musculus [22] = assay: Inhibition of HDAC in CD1 nu/nu mouse tumor xenografted with human HCT116 cells assessed as plasma drug level causing increase in H2BK5 acetylation at 200 mg/kg, po qd after 24 hrs by ELISA; format: functional, HCT-116
[23] = Volume of distribution at steady state in rhesus monkey at 0.5 mg/kg, iv; format: ADME, organism-based, Macaca mulatta; set-up: dose 0.5 mg/kg, route intravenous; conditions: in vivo, read-out: Vdss; summary of the method: as §3
[24] = AUC (0 to 24 hrs) in CD1 nu/nu mouse xenografted with human HCT116 cells at 525 mg/kg, po administered biweekly for 3 weeks; format: ADME, organism-based, HCT-116; set-up: time < 24 hr, dose 525 mg/kg, route oral; conditions: in vivo; summary of the method: as §4
[25] = AUC (0 to 24 hrs) in CD1 nu/nu mouse xenografted with human HCT116 cells at 100 mg/kg, po qd for 3 weeks; format: ADME, organism-based, HCT-116; set-up: time < 24 hr, dose 100 mg/kg, route oral; conditions: in vivo; summary of the method: as §4
in vivo [26] = conditions: CD1 nu/nu, mouse, po, 875 mg/kg
[27] = Oral bioavailability in rhesus monkey at 1 mg/kg; format: ADME, organism-based, Macaca mulatta; conditions: in vivo
Mus musculus [28] = assay: Inhibition of HDAC in CD1 nu/nu mouse tumor xenografted with human HCT116 cells assessed as plasma drug level causing increase in H2BK5 acetylation at 100 mg/kg, po bid after 4 hrs by ELISA; format: functional, HCT-116
Mus musculus [29] = assay: Inhibition of HDAC in CD1 nu/nu mouse tumor xenografted with human HCT116 cells assessed as plasma drug level causing increase in H2BK5 acetylation at 200 mg/kg, po qd after 1 hr by ELISA; format: functional, HCT-116
[30] = Drug metabolism in human hepatocytes assessed as oxidation of piperidine ring; format: ADME, cell-based, Hepatocyte
Mus musculus [31] = assay: Inhibition of HDAC in CD1 nu/nu mouse tumor xenografted with human HCT116 cells assessed as plasma drug level causing increase in H2BK5 acetylation at 100 mg/kg, po bid after 24 hrs by ELISA; format: functional, HCT-116
Canis familiaris = assay: Dose normalized AUC in beagle dog at 1 mg/kg, po; format: ADME, organism-based, Canis lupus familiaris; set-up: dose 1 mg/kg, route oral; conditions: in vivo

## Nc1ccc(-c2cccs2)cc1NC(=O)c1ccc(N2CCC3(CC2)CNC(=O)O3)nc1
[1]
  Cmax: 56.8 µM
[2]
  Cmax: 3.5 µM
[3]
  fraction unbound at 2 µM: 0.015
In vivo [4]
  concentration at 24 h: 0.9 µM
In vivo [5]
  concentration at 24 h: 9.4 µM
Mus musculus [6]
  INH: 0.2 µM
[7]
  Cmax: 56.4 µM
[8]
  Drug metabolism: metabolite_notdetected
Mus musculus [9]
  INH: 14.3 µM
[10]
  Drug metabolism: metabolite_notdetected
[11]
  clearance: 3.6 mL/min/kg
[12]
  half-life: 2 h
[13]
  fraction unbound at 2 µM: 0.002
[14]
  AUC at 24 h: 1220 µM·h
Mus musculus [15]
  INH: 9.5 µM
[16]
  Cmax: 16.6 µM
Mus musculus [17]
  INH: 0.2 µM
[18]
  Vd: 2.1 L/kg
Mus musculus [19]
  INH: 9.9 µM
[20]
  AUC at 24 h: 40 µM·h
[21]
  AUC at 24 h: 371 µM·h
Mus musculus [22]
  INH: 0.2 µM
[23]
  Vd: 7.8 L/kg
[24]
  AUC at 24 h: 808 µM·h
[25]
  AUC at 24 h: 110 µM·h
In vivo [26]
  concentration at 24 h: 19.3 µM
[27]
  bioavailability: 100%
Mus musculus [28]
  INH: 9.6 µM
Mus musculus [29]
  INH: 11.9 µM
[30]
  Drug metabolism: metabolite_notdetected
Mus musculus [31]
  INH: 0.4 µM
Canis familiaris
  AUC/dose: 0.3 µM·kg·h/mg

Reference: ChEMBL document CHEMBL3286368, “Delayed and Prolonged Histone Hyperacetylation with a Selective HDAC1/HDAC2 Inhibitor” (ACS Med Chem Lett, 2014)
